Experimental data taken from ChEMBL document CHEMBL4014315 (J Med Chem, 2017).

Key:
ABCG2 [1] = molecular target: T1, ABCG2 (Homo sapiens, UniProt Q9UNQ0); experiment: Activation of ABCG2 (unknown origin) ATPase activity expressed in baculovirus infected high five cell membranes assessed as protein Vmax by ascorbic acid/ammonia molybdate reaction-based colorimetric analysis relative to basal control; details: read-out: Vmax
T1 sequence (Q9UNQ0 whole entry): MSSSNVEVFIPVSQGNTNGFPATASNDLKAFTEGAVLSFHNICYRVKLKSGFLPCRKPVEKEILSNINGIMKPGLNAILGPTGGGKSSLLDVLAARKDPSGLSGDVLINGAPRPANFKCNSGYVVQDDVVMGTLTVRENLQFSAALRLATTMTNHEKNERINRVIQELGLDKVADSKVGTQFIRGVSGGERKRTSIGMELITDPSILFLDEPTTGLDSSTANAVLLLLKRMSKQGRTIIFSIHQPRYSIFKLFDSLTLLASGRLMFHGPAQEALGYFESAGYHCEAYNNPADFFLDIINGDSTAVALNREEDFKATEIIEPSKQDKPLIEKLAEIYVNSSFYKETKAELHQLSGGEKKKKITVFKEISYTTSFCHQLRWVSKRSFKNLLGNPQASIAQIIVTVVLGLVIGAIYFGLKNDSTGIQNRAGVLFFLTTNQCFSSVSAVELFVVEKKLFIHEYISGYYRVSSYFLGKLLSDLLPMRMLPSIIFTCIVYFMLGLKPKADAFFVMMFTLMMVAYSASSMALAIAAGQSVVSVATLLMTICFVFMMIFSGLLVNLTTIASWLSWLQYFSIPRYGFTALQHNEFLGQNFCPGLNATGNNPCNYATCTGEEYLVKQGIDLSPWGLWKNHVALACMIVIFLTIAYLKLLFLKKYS
How it was run: (§1)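 Colorimetric ATPase assay of ABCG2 membranes; activity expressed relative to control. Where data were biphasic, a combined increasing plus decreasing logistic equation with the Hill coefficient fixed at one was fitted, giving an activating and an inactivating K.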

[2] = molecular target: T2, Broad substrate specificity ATP-binding cassette transporter ABCG2 (Homo sapiens, UniProt Q9UNQ0); experiment: Inhibition of recombinant human GFP-fused ABCG2 expressed in MDCK2 cells assessed as reduction in Hoechst 33342 efflux preincubated for 30 mins followed by Hoechst 33342 addition measured immediately at 60 sec time interval for 120 mins by fluorescence assay; assay type: cell-based
T2 sequence (Q9UNQ0 whole entry): T1 sequence (Q9UNQ0 whole entry)
How it was run: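 Hoechst 33342 accumulation assay: the dye is an ABCG2 substrate whose fluorescence rises when bound to DNA or embedded in membrane. Intracellular accumulation serves as the read-out of transporter inhibition.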

ABCG2 [3] = molecular target: T1, ABCG2; experiment: Inhibition of recombinant human GFP-fused ABCG2 expressed in MDCK2 cells assessed as reduction in Hoechst 33342 efflux at […] preincubated for 30 mins followed by Hoechst 33342 addition measured immediately at 60 sec time interval for 120 mins by fluorescence assay relative to Ko143; assay type: cell-based; details: MDCK2 cells expressing recombinant GFP-fused human ABCG2, probe Hoechst 33342, read-out: Imax
[4] = molecular target: T2, Broad substrate specificity ATP-binding cassette transporter ABCG2; experiment: Activation of ABCG2 (unknown origin) ATPase activity expressed in baculovirus infected high five cell membranes by ascorbic acid/ammonia molybdate reaction-based colorimetric analysis; how it was run: as §1
ABCB1 = ABCB1 (Homo sapiens, UniProt P08183); experiment: Inhibition of ABCB1 in human A2780adr cells assessed as reduction in calcein AM levels at 10 uM preincubated for 30 mins followed by calcein AM addition measured immediately at 60 sec time interval for 60 mins by fluorescence assay relative to Cyclosporine A; assay type: cell-based; details: probe calcein AM
Sequence of ABCB1 (P08183 whole entry): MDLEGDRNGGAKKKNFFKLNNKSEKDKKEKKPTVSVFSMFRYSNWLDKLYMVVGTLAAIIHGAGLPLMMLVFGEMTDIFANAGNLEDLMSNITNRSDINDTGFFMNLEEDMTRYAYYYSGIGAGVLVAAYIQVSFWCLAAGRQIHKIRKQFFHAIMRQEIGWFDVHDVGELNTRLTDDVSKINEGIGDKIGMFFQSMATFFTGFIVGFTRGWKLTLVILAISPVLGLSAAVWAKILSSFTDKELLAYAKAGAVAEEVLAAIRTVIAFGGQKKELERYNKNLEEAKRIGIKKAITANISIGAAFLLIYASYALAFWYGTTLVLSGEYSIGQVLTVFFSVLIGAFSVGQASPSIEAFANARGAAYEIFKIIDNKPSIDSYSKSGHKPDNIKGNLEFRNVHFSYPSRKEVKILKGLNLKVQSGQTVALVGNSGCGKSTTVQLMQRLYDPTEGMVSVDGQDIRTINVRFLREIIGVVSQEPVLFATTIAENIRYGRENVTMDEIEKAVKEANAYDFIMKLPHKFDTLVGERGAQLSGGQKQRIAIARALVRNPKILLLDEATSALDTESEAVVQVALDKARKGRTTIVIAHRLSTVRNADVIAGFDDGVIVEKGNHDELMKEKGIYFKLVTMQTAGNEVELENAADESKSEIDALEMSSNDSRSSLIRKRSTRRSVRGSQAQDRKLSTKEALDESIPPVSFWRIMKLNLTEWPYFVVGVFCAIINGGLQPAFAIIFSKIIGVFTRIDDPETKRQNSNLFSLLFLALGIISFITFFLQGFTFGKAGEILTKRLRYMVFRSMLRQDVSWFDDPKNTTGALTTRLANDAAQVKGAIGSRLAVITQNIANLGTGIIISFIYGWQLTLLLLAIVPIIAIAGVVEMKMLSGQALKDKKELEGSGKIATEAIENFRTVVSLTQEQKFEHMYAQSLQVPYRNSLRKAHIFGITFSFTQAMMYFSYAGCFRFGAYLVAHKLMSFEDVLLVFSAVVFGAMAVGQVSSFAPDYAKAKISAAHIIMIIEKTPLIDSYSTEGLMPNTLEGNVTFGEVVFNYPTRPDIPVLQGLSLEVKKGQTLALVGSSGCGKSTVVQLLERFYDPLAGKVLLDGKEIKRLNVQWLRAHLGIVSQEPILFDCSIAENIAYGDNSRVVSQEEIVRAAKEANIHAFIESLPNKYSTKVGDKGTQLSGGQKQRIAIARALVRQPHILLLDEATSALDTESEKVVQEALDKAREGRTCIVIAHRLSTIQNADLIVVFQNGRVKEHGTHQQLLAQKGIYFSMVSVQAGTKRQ
How it was run: (§2)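 Calcein AM assay in A2780adr cells (ABCB1 overexpressing) and H69AR cells (ABCC1 overexpressing). Compounds were screened at 10 µM, with inhibition relative to cyclosporine A as the total-inhibition control.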

[5] = molecular target: ATP-dependent translocase ABCB1 (Homo sapiens, UniProt P08183); experiment: Inhibition of ABCB1 in human A2780adr cells assessed as reduction in calcein AM levels preincubated for 30 mins followed by calcein AM addition measured immediately at 60 sec time interval for 60 mins by fluorescence assay; assay type: cell-based; how it was run: as §2
Sequence of ATP-dependent translocase ABCB1 (P08183 whole entry): as above

MDCK-II = experiment: Cytotoxicity against ABCG2 over-expressing MDCK2 cells assessed as effect on cell proliferation at low concentration after 72 hrs in absence of DMSO and presence of 1% methanol by MTT assay; assay type: ADME, cell-based, Canis lupus familiaris; details: dog
How it was run: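 Modified MTT viability assay in ABCG2-overexpressing MDCK II cells, run without DMSO and with a constant 1% methanol.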

[6] = Cytotoxicity against ABCG2 over-expressing MDCK2 cells assessed as cell growth inhibition after 72 hrs by MTT assay; assay type: ADME, cell-based, Canis lupus familiaris, MDCK-II; details: dog
[7] = Therapeutic index, ratio of GI50 for ABCG2 over-expressing MDCK2 cells to IC50 for recombinant human GFP-fused ABCG2 expressed in MDCK2 cells; assay type: cell-based
[8] = Cytotoxicity against MDCK2 cells assessed as cell growth inhibition after 72 hrs by MTT assay; assay type: cell-based, Canis lupus familiaris, MDCK-II; details: dog

Compound | Emax (ABCG2 [1]) | IC50 [2] | Emax at 2 h (ABCG2 [3]) | EC50 ([4]; read-out: EC50) | inhibition at 1 h, 10 µM (ABCB1) | IC50 [5] | Activity (MDCK-II) | GI50 at 72 h [6] | TI [7] | GI50 at 72 h [8] | EC50 [4]
COc1ccc(Nc2cc(C)nc(-c3ccncc3)n2)cc1 | 146% | 0.874 µM | 80 to 110% | 0.085 µM | – | – | – | – | – | – | –
COc1cccc(Nc2nc(-c3ccccn3)nc3ccccc23)c1 | – | 1.63 µM | 80 to 110% | – | > 25% | 12.7 µM | – | – | – | – | –
N#Cc1cccc(Nc2nc(-c3ccncc3)nc3ccccc23)c1 | 178% | 0.134 µM | 80 to 110% | 0.016 µM | – | – | Non-Toxic | 88.1 µM | 657 | 112 µM | –
COc1cccc(Nc2cc(C)nc(-c3ccncc3)n2)c1 | 144% | 0.271 µM | 80 to 110% | 0.082 µM | – | – | – | – | – | – | –
O=C(O)c1cccc(Nc2nc(-c3ccncc3)nc3ccccc23)c1 | – | 60 µM | 80 to 110% | – | – | – | – | – | – | – | –
COc1ccc(Nc2nc(-c3ccncc3)nc3ccccc23)cc1OC | 150% | 0.545 µM | 80 to 110% | 0.01 µM | > 25% | 2.08 µM | – | – | – | – | –
OCc1cccc(Nc2nc(-c3cccnc3)nc3ccccc23)c1 | – | 0.81 µM | 80 to 110% | – | – | – | – | – | – | – | –
N#Cc1cccc(Nc2nc(-c3ccccn3)nc3ccccc23)c1 | 115% | 0.507 µM | 80 to 110% | 1.53 µM | – | – | – | – | – | – | –
Cc1cc(Nc2ccccc2)nc(-c2ccccc2)n1 | 100% | 0.648 µM | 80 to 110% | – | – | – | – | 107 µM | 165 | 136 µM | Not Active
N#Cc1ccc(Nc2nc(-c3cccnc3)nc3ccccc23)cc1 | 137% | 0.166 µM | 80 to 110% | 0.004 µM | – | – | – | 79.4 µM | 241 | 104 µM | –
O=[N+]([O-])c1cccc(Nc2nc(-c3ccccn3)nc3ccccc23)c1 | 119% | 0.376 µM | 80 to 110% | 0.676 µM | – | – | – | – | – | – | –
O=[N+]([O-])c1cccc(Nc2nc(-c3cccnc3)nc3ccccc23)c1 | 154% | 0.105 µM | 80 to 110% | 0.021 µM | – | – | – | 70.8 µM | 615 | 64.6 µM | –
N#Cc1ccc(Nc2nc(-c3ccccc3)nc3ccccc23)cc1 | – | 0.0714 µM | 80 to 110% | – | – | – | – | – | – | – | –
Cc1cc(Nc2ccc(C#N)cc2)nc(-c2ccccc2)n1 | 140% | 0.128 µM | 80 to 110% | 2.46 µM | – | – | – | 17.8 µM | 139 | 28.4 µM | –
COc1cccc(Nc2nc(-c3cccnc3)nc3ccccc23)c1 | 137% | 1.02 µM | 80 to 110% | 0.05 µM | > 25% | 4.78 µM | – | – | – | – | –
O=C(O)c1ccc(Nc2nc(-c3ccncc3)nc3ccccc23)cc1 | – | 9.64 µM | 80 to 110% | – | > 25% | 3.67 µM | – | – | – | – | –
O=S(=O)(F)c1cccc(Nc2nc(-c3ccncc3)nc3ccccc23)c1 | – | 1.38 µM | 80 to 110% | – | – | – | – | – | – | – | –
Fc1cccc(Nc2nc(-c3ccccc3)nc3ccccc23)c1 | 142% | 0.363 µM | 80 to 110% | 0.131 µM | – | – | – | 18 µM | 49.6 | – | –
c1ccc(Nc2nc(-c3ccccc3)nc3ccccc23)cc1 | – | 0.882 µM | 80 to 110% | – | – | – | – | 26.6 µM | 30.1 | 26 µM | –

Compound | Emax (ABCG2 [1]) | IC50 [2] | Emax at 2 h (ABCG2 [3]) | EC50 ([4]; read-out: EC50) | inhibition at 1 h, 10 µM (ABCB1) | IC50 [5] | Activity (MDCK-II) | GI50 at 72 h [6] | TI [7] | GI50 at 72 h [8] | EC50 [4]
CC(C)(C)OC(=O)c1cccc(Nc2nc(-c3ccncc3)nc3ccccc23)c1 | 40% | 0.299 µM | 80 to 110% | 1.54 µM | > 25% | 0.334 µM | – | – | – | – | –
Fc1cccc(Nc2nc(-c3cccnc3)nc3ccccc23)c1 | 140% | 0.156 µM | 80 to 110% | 0.058 µM | – | – | – | 46.8 µM | 300 | 100 µM | –
CN(C)c1cccc(Nc2nc(-c3cccnc3)nc3ccccc23)c1 | – | 1.2 µM | 80 to 110% | – | – | – | – | 10 µM | 8.33 | 14.1 µM | –
COc1ccc(Nc2nc(-c3cccnc3)nc3ccccc23)cc1OC | – | 0.753 µM | 80 to 110% | – | > 25% | 3.11 µM | – | – | – | – | –
OCc1cccc(Nc2nc(-c3ccncc3)nc3ccccc23)c1 | – | 0.921 µM | 80 to 110% | – | – | – | – | – | – | – | –
N#Cc1cccc(Nc2nc(-c3ccccc3)nc3ccccc23)c1 | 145% | – | – | 0.015 µM | – | – | – | 10.4 µM | 146 | 14.2 µM | –
Cc1cc(Nc2cccc(C#N)c2)nc(-c2ccccc2)n1 | 134% | 0.122 µM | 80 to 110% | 2.08 µM | – | – | – | – | – | – | –
Oc1cccc(Nc2nc(-c3ccncc3)nc3ccccc23)c1 | – | 1.07 µM | 80 to 110% | – | – | – | – | 9.22 µM | 8.62 | 12.4 µM | –
Oc1ccc(Nc2nc(-c3ccncc3)nc3ccccc23)cc1 | – | 4.26 µM | 80 to 110% | – | – | – | – | 55 µM | 12.9 | 120 µM | –
O=[N+]([O-])c1cccc(Nc2nc(-c3ccncc3)nc3ccccc23)c1 | 185% | 0.117 µM | 80 to 110% | 0.004 µM | – | – | – | – | – | – | –
O=[N+]([O-])c1cc(Nc2nc(-c3ccccc3)nc3ccccc23)ccc1O | 135% | 0.0811 µM | 80 to 110% | 0.02 µM | – | – | – | – | 647 | – | –
Oc1ccc(Nc2nc(-c3ccccc3)nc3ccccc23)cc1 | – | 0.211 µM | 80 to 110% | – | – | – | – | 14.6 µM | 69.2 | 22.6 µM | –
COC(=O)c1cccc(Nc2nc(-c3ccncc3)nc3ccccc23)c1 | – | 0.405 µM | 80 to 110% | – | > 25% | 6.37 µM | – | – | – | – | –
COc1ccc(Nc2nc(-c3ccccn3)nc3ccccc23)cc1OC | 152% | 1.06 µM | 80 to 110% | 0.079 µM | > 25% | 6.3 µM | – | – | – | – | –
COc1ccc(Nc2nc(-c3ccncc3)nc3ccccc23)cc1C(F)(F)F | – | 0.146 µM | 80 to 110% | – | > 25% | 2.78 µM | – | 2.88 µM | 19.7 | 2.46 µM | –
COC(=O)c1cccc(Nc2nc(-c3cccnc3)nc3ccccc23)c1 | – | 0.362 µM | 80 to 110% | – | – | – | – | – | – | – | –
Cc1cc(Nc2cccc(C#N)c2)nc(-c2ccncc2)n1 | 133% | 0.132 µM | 80 to 110% | 0.022 µM | – | – | – | 6.92 µM | 52.4 | 9.33 µM | –
O=[N+]([O-])c1cc(Nc2nc(-c3cccnc3)nc3ccccc23)ccc1O | 151% | 0.245 µM | 80 to 110% | 0.007 µM | – | – | – | – | – | – | –
